Source: ChEMBL document CHEMBL2062362, “Bioactive 3,4-seco-Triterpenoids from the Fruits of Acanthopanax sessiliflorus” (J Nat Prod, 2012)

Experiments:
[1] = system: HCT-116; experiment: Cytotoxicity against human HCT116 cells by MTT assay; type: functional, cell-based
[2] = system: MCF7; experiment: Cytotoxicity against human MCF7 cells by MTT assay; type: functional, cell-based
[3] = system: SK-BR-3; experiment: Cytotoxicity against human SKBR3 cells by MTT assay; type: functional, cell-based
[4] = system: SK-OV-3; experiment: Cytotoxicity against human SKOV3 cells by MTT assay; type: functional, cell-based
[5] = system: HeLa; experiment: Cytotoxicity against human HeLa cells by MTT assay; type: functional, cell-based
[6] = system: HepG2; experiment: Cytotoxicity against human HepG2 cells by MTT assay; type: functional, cell-based
[7] = system: SK-MEL-5; experiment: Cytotoxicity against human SK-MEL-5 cells by MTT assay; type: functional, cell-based
[8] = system: RAW264.7; experiment: Antiinflammatory activity in mouse RAW264.7 cells assessed as inhibition of LPS-stimulated NO production pretreated for 30 mins before LPS challenge measured after 24 hrs by Griess reagent
[9] = Cytotoxicity against mouse RAW264.7 cells assessed as cell viability after 24 hrs by MTT assay; type: cell-based; parameters: concentration or dose not given beside the values; conditions: read-out: Activity
In short: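 The same LPS-stimulated RAW 264.7 cultures (1 × 10⁴ cells/well) were pretreated with samples for 30 min, then given LPS at 1 μg/mL for 24 h. Viability was assessed by MTT reduction and expressed as a percentage of the LPS-only group. Data are means ± SD of three independent experiments.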

| Structure (SMILES) | IC50 [1] [µM] | IC50 [2] [µM] | IC50 [3] [µM] | IC50 [4] [µM] | IC50 [5] [µM] | IC50 [6] [µM] | IC50 [7] [µM] | IC50 [8] [µM] | viability at 24 h [9] [%] |
| --- | --- | --- | --- | --- | --- | --- | --- | --- | --- |
| C=C(C)[C@@H]1C[C@H](O)[C@]2(C(=O)O)CC[C@]3(C)[C@H](C[C@H]4OC(=O)C[C@@H](O)[C@]5(C)[C@@H]4[C@@]3(C)CC[C@H]5C(=C)C)[C@@H]12 | > 10 | > 10 | > 10 | > 10 | > 10 | > 10 | > 10 | > 50 | – |
| C=C(C)[C@@H]1C[C@H](O)[C@]2(C(=O)O)CC[C@]3(C)[C@H](C[C@@H](O)[C@@H]4[C@@]5(C)[C@@H](CC(=O)O)OC(C)(C)[C@@H]5CC[C@]43C)[C@@H]12 | > 10 | > 10 | > 10 | > 10 | > 10 | > 10 | > 10 | > 50 | – |
| C=C(C)[C@@H]1CC[C@]2(C(=O)O[C@@H]3O[C@H](CO[C@@H]4O[C@H](CO)[C@@H](O)[C@H](O)[C@H]4O)[C@@H](O)[C@H](O)[C@H]3O)CC[C@]3(C)[C@H](C[C@H]4OC(=O)C[C@@H](O)[C@]5(C)[C@@H]4[C@@]3(C)CC[C@H]5C(=C)C)[C@@H]12 | > 10 | > 10 | > 10 | > 10 | > 10 | > 10 | > 10 | > 50 | – |
| C=C(C)[C@@H]1C[C@H](O)[C@]2(C(=O)O[C@@H]3O[C@H](CO[C@@H]4O[C@H](CO)[C@@H](O[C@@H]5O[C@@H](C)[C@H](O)[C@@H](O)[C@H]5O)[C@H](O)[C@H]4O)[C@@H](O)[C@H](O)[C@H]3O)CC[C@]3(C)[C@H](C[C@H]4OC(=O)C[C@@H](O)[C@]5(C)[C@@H]4[C@@]3(C)CC[C@H]5C(=C)C)[C@@H]12 | > 10 | > 10 | > 10 | > 10 | > 10 | > 10 | > 10 | > 50 | – |
| C=C(C)[C@@H]1CC[C@]2(C(=O)O)CC[C@]3(C)[C@H](C[C@@H](O)[C@@H]4[C@@]5(C)[C@@H](CC(=O)OC)OC(C)(C)[C@@H]5CC[C@]43C)[C@@H]12 [ACANTHOSESSILIGENIN II] | > 10 | > 10 | > 10 | > 10 | > 10 | > 10 | > 10 | 47 | 91.1 |
| C=C(C)[C@@H]1C[C@H](O)[C@]2(C(=O)O)CC[C@]3(C)[C@H](CC[C@@H]4[C@@](C)(CCC(=O)OC)[C@H](C(=C)C)CC[C@]43C)[C@@H]12 [ACANTHOSESSILIGENIN I] | > 10 | > 10 | > 10 | > 10 | > 10 | > 10 | > 10 | 11.3 | 88.8 |
| C=C(C)[C@@H]1CC[C@]2(C(=O)O[C@@H]3O[C@H](CO)[C@@H](O)[C@H](O)[C@H]3O)CC[C@]3(C)[C@H](CC[C@@H]4[C@@](C)(CCC(=O)O)[C@H](C(=C)C)CC[C@]43C)[C@@H]12 [ACANTHOSESSILIOSIDE A] | > 10 | > 10 | > 10 | > 10 | > 10 | > 10 | > 10 | 18.3 | 93.5 |
| C=C(C)[C@@H]1CC[C@]2(C(=O)O[C@@H]3O[C@H](CO)[C@@H](O)[C@H](O)[C@H]3O)CC[C@]3(C)[C@H](C[C@@H](O)[C@@H]4[C@@]5(C)[C@@H](CC(=O)OC)OC(C)(C)[C@@H]5CC[C@]43C)[C@@H]12 [ACANTHOSESSILIOSIDE B] | > 10 | > 10 | > 10 | > 10 | > 10 | > 10 | > 10 | 20.6 | 93 |
| C=C(C)[C@@H]1C[C@H](O)[C@]2(C(=O)O[C@@H]3O[C@H](CO)[C@@H](O)[C@H](O)[C@H]3O)CC[C@]3(C)[C@H](C[C@@H](O)[C@@H]4[C@@]5(C)[C@@H](CC(=O)OC)OC(C)(C)[C@@H]5CC[C@]43C)[C@@H]12 [ACANTHOSESSILIOSIDE C] | > 10 | > 10 | > 10 | > 10 | > 10 | > 10 | > 10 | > 50 | – |
| C=C(C)[C@@H]1CC[C@]2(C(=O)O)CC[C@]3(C)[C@H](CC[C@@H]4[C@@]5(C)[C@@H](CC(=O)O[C@@H]6O[C@H](CO)[C@@H](O)[C@H](O)[C@H]6O)OC(C)(C)[C@@H]5CC[C@]43C)[C@@H]12 [ACANTHOSESSILIOSIDE D] | > 10 | > 10 | > 10 | > 10 | > 10 | > 10 | > 10 | 11.9 | 95.2 |
| C=C(C)[C@@H]1C[C@H](O)[C@]2(C(=O)O[C@@H]3O[C@H](CO)[C@@H](O)[C@H](O)[C@H]3O)CC[C@]3(C)[C@H](CC[C@@H]4[C@@]5(C)[C@@H](CC(=O)O)OC(C)(C)[C@@H]5CC[C@]43C)[C@@H]12 [ACANTHOSESSILIOSIDE E] | > 10 | > 10 | > 10 | > 10 | > 10 | > 10 | > 10 | > 50 | – |
| C=C(C)[C@@H]1C[C@H](O)[C@]2(C(=O)O[C@@H]3O[C@H](CO)[C@@H](O)[C@H](O)[C@H]3O)CC[C@]3(C)[C@H](C[C@H]4OC(=O)C[C@@H](O)[C@]5(C)[C@@H]4[C@@]3(C)CC[C@H]5C(=C)C)[C@@H]12 [ACANTHOSESSILIOSIDE F] | > 10 | > 10 | > 10 | > 10 | > 10 | > 10 | > 10 | > 50 | – |
| C=C(C)[C@@H]1CC[C@]2(C(=O)O[C@@H]3O[C@H](CO[C@@H]4O[C@H](CO)[C@@H](O[C@@H]5O[C@@H](C)[C@H](O)[C@@H](O)[C@H]5O)[C@H](O)[C@H]4O)[C@@H](O)[C@H](O)[C@H]3O)CC[C@]3(C)[C@H](C[C@H]4OC(=O)C[C@@H](O)[C@]5(C)[C@@H]4[C@@]3(C)CC[C@H]5C(=C)C)[C@@H]12 [CHIISANOSIDE] | < 10 | < 10 | < 10 | < 10 | > 10 | > 10 | < 10 | > 50 | – |
| CC(=O)O[C@H]1C(=O)[C@@]2(C)[C@H]([C@H](OC(=O)c3ccccc3)[C@]3(O)C[C@H](OC(=O)[C@H](O)[C@@H](NC(=O)c4ccccc4)c4ccccc4)C(C)=C1C3(C)C)[C@]1(OC(C)=O)CO[C@@H]1C[C@@H]2O [PACLITAXEL] | 0.05 | 0.9 | 0.11 | 0.4 | – | – | 0.15 | – | – |
| N=C(N)NN [PIMAGEDINE] | – | – | – | – | – | – | – | 6.5 | 84.6 |
